For test [1], the target named is Protein farnesyltransferase (Homo sapiens, UniProt P49354+P49356). Briefly: Inhibition of human farnesyltransferase assessed as incorporation of [3H]FPP into H-Ras-CVLS. Type of test: protein-complex assay. The method in brief: (§1)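 In vitro radiometric assay measuring transfer of [3H]FPP (FTase) or [3H]GGPP (GGTase-I) onto recombinant H-Ras-CVLS or H-Ras-CVLL, respectively.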

A further test is filed under the species Homo sapiens. Put plainly: Selectivity ratio of IC50 for human geranylgeranyltransferase-1 to IC50 for human farnesyltransferase.
The target of test [2] is Geranylgeranyl transferase type I (Homo sapiens, UniProt P49354+P53609). Put plainly: Inhibition of human geranylgeranyltransferase-1 assessed as incorporation of [3H]GGPP into H-Ras-CVLL. Type of test: protein-complex assay. In a few lines:
as §1

The target in test [3] is Geranylgeranyl transferase type 1 (Mus musculus, UniProt Q61239+Q8BUY9). Put plainly: Inhibition of Rap1A geranylgeranylation expressed in mouse NIH3T3 cells. It counts as functional, cell-based. The method in brief:
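Oncogenic H-Ras-transformed NIH3T3 cells were treated with a range of inhibitor concentrations. […] Detection used peroxidase-conjugated secondary antibodies and enhanced chemiluminescence. IC50 is the mean of three independent assays ± SD unless stated otherwise.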

The target of test [4] is Protein farnesyltransferase (Mus musculus, UniProt Q61239+Q8K2I1). Briefly: Inhibition of H-Ras farnesylation expressed in mouse NIH3T3 cells. Type of test: functional, cell-based. The method in brief:
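Oncogenic H-Ras-transformed NIH3T3 cells were treated with a range of inhibitor concentrations. Detection used peroxidase-conjugated secondary antibodies and enhanced chemiluminescence. IC50 is the mean of three independent assays ± SD unless stated otherwise.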

In the case of `Cn1cnc(S(=O)(=O)N(CCN(Cc2cncn2C)c2c(F)c(F)c(C#N)c(F)c2F)CC2CCN(c3ncccn3)CC2)c1`, the IC50 was 490 nM in test [1] and 8750 nM in test [2]. The Selectivity ratio in the test filed under Homo sapiens stood at 18.
In the case of `CN(C)c1cccc2c(S(=O)(=O)N(CCN(Cc3cncn3C)c3ccc(C#N)cc3)Cc3ccccc3)cccc12`, the IC50 is 160 nM in test [1], over 10000 nM in test [3] and 10000 nM in test [2].
As to `Cn1cnc(S(=O)(=O)N(CCN(Cc2c[nH]cn2)c2ccc(Br)cc2)Cc2ccccc2)c1`, the Selectivity ratio in the test filed under Homo sapiens is 6.
`Cc1ccc(CN(CCN(Cc2cncn2C)c2ccc(C#N)cc2)S(=O)(=O)c2cn(C)cn2)cc1`: the IC50 in test [1] was 370 nM; in test [3] it was over 10000 nM; in test [2], 580 nM; in test [4], 2000 nM.
Consider `Cn1cnc(S(=O)(=O)N(CCN(Cc2cncn2C)c2ccc(C#N)cn2)CC2CCN(c3ncccn3)CC2)c1`, for which the IC50 in test [1] is 110 nM; in test [2] it was over 10000 nM. The Selectivity ratio in the test filed under Homo sapiens is over 91.
For `Cn1cnc(S(=O)(=O)N(CCN(Cc2cncn2C)c2ccc(C#N)cc2)Cc2cccs2)c1`, the IC50 in test [1] was 2300 nM; in test [3], over 10000 nM; in test [2], 5900 nM; in test [4], 400 nM. Further, the Selectivity ratio in the test listed under Homo sapiens was 2.6.
Turning to `C=CCN(CCN(Cc1cncn1C)c1ccc(C#N)cc1)S(=O)(=O)c1cn(C)cn1`, the IC50 in test [1] was 54 nM; in test [3], over 10000 nM; in test [2], over 10000 nM; in test [4], over 10000 nM. Besides, in the test filed under Homo sapiens, the Selectivity ratio is over 14.
Regarding `Cn1cnc(S(=O)(=O)N(Cc2ccccc2)[C@@H]2CC[C@@H](N(Cc3cncn3C)c3ccc(C#N)cc3)C2)c1` (racemic), the IC50 worked out at 380 nM in test [1] and 7050 nM in test [2]. In the test listed under Homo sapiens, the Selectivity ratio turned out to be 19.
On to `CCCS(=O)(=O)N(CCN(Cc1cncn1C)c1ccc(C#N)cc1)Cc1ccccc1`, for which the IC50 in test [3] is over 10000 nM; in test [4], 70 nM. For the same molecule, in the test filed under Homo sapiens, the Selectivity ratio stood at 85.
As for `Cn1cnc(S(=O)(=O)N(Cc2ccccc2)[C@H]2CCC[C@@H]2N(Cc2cncn2C)c2ccc(C#N)cc2)c1` (racemic), the values for the IC50 in test [1] and in test [2] were 450 nM and 9150 nM, respectively. In the test filed under Homo sapiens, the Selectivity ratio stood at 20.
On to `Cn1cnc(S(=O)(=O)N(Cc2ccccc2)[C@H]2CC[C@@H](N(Cc3cncn3C)c3ccc(C#N)cc3)C2)c1` (racemic), for which the IC50 in test [1] was 650 nM; in test [2] it was over 10000 nM. For the same molecule, the Selectivity ratio in the test filed under Homo sapiens is over 15.
As for `Cn1cnc(S(=O)(=O)N(CCN(Cc2cncn2C)c2c(F)cc(C#N)cc2F)CC2CCN(c3ncccn3)CC2)c1`, the IC50 in test [1] is 290 nM; in test [2] it was over 10000 nM. Also, in the test filed under Homo sapiens, the Selectivity ratio was over 34.
Take `Cn1cnc(S(=O)(=O)N(CCN(Cc2cncn2C)c2ccc(C(=O)O)cc2)Cc2ccccc2)c1`: the IC50 in test [1] and in test [2] was over 10000 nM each time.
For the molecule `Cn1cnc(S(=O)(=O)N(CCN(Cc2cncn2C)c2ccc(C#N)c(F)c2)CC2CCN(c3ncccn3)CC2)c1`, the IC50 in test [1] is 230 nM; in test [2] it was 9400 nM. Further, the Selectivity ratio in the test filed under Homo sapiens was determined as 41.
For the molecule `Cc1nc(C)c(CN(CCN(Cc2cncn2C)c2ccc(C#N)cc2)S(=O)(=O)c2cn(C)cn2)s1`, the IC50 is 6200 nM in test [1], over 10000 nM in test [3], over 10000 nM in test [2] and over 10000 nM in test [4]. Besides, the Selectivity ratio in the test filed under Homo sapiens was over 1.6.
As to `Cc1ccccc1CN(CCN(Cc1cncn1C)c1ccc(C#N)cc1)S(=O)(=O)c1cn(C)cn1`, the IC50 in test [1] is 51 nM; in test [3], over 10000 nM; in test [2] it was 780 nM; in test [4] it was 1000 nM. The Selectivity ratio in the test listed under Homo sapiens is 15.
Consider `Cn1cnc(S(=O)(=O)N(CCN(Cc2cncn2C)c2ccc(Br)cc2)Cc2ccccc2)c1`, for which the IC50 is over 10000 nM in test [3] and 1600 nM in test [4]. Further, the Selectivity ratio in the test listed under Homo sapiens stood at 6.7.
As for `Cn1cnc(S(=O)(=O)N(CCN(Cc2cncn2C)c2ccc(C#N)cc2)CC2CCN(C(=O)OC(C)(C)C)CC2)c1`, the IC50 was over 2000 nM in test [3], over 10000 nM in test [2] and over 2000 nM in test [4]. Besides, in the test filed under Homo sapiens, the Selectivity ratio was over 2.7.
Regarding `Cn1cnc(S(=O)(=O)N(CCN(Cc2cncn2C)c2ccc(C#N)nc2)CC2CCN(c3ncccn3)CC2)c1`, the values for the IC50 in test [1] and in test [2] were 520 nM and over 10000 nM, respectively.
`Cc1noc(C)c1CN(CCN(Cc1cncn1C)c1ccc(C#N)cc1)S(=O)(=O)c1cn(C)cn1`: the IC50 in test [1] is 510 nM; in test [3] it was over 10000 nM; in test [2], 1360 nM; in test [4], over 10000 nM. Moreover, the Selectivity ratio in the test filed under Homo sapiens worked out at 2.7.
`Cn1cnc(S(=O)(=O)N(CCN(Cc2cncn2C)c2ccc(C#N)cc2Cl)CC2CCN(c3ncccn3)CC2)c1`: the concentration for half-maximal inhibition (IC50) was 550 nM in test [1] and over 10000 nM in test [2].
Turning to `Cn1cncc1CN(CCN(Cc1ccccc1)S(=O)(=O)c1ccccn1)c1ccc(C#N)cc1`, the IC50 in test [1] was 25 nM; in test [3], over 10000 nM; in test [2], 820 nM; in test [4], 90 nM.
On to `Cn1cnc(S(=O)(=O)N(CCN(Cc2cncn2C)c2ccc(C#N)cc2)Cc2cccc(C#N)c2)c1`, for which the concentration for half-maximal inhibition (IC50) was 78 nM in test [1], over 10000 nM in test [3] and 5000 nM in test [4].
On to `Cc1c(CN(CCN(Cc2cncn2C)c2ccc(C#N)cc2)S(=O)(=O)c2cn(C)cn2)cnn1C`, for which the IC50 in test [1] is 5300 nM; in test [2], over 10000 nM.
Consider `C=C(Br)CN(CCN(Cc1cncn1C)c1ccc(C#N)cc1)S(=O)(=O)c1cn(C)cn1`, for which the IC50 in test [1] was 180 nM; in test [3], over 10000 nM; in test [2], 5500 nM; in test [4], 5700 nM. For the same molecule, the Selectivity ratio in the test filed under Homo sapiens is 31.
`Cn1cncc1CN(CCN(CC1CCCCC1)S(=O)(=O)c1ccccn1)c1ccc(C#N)cc1`: the IC50 in test [1] came to 400 nM; in test [3] it was 6200 nM; in test [2], 610 nM; in test [4], 268 nM. Also, the Selectivity ratio in the test listed under Homo sapiens came to 1.5.
`Cn1cnc(S(=O)(=O)N(CCN(Cc2cncn2C)c2ccc(C(N)=O)cc2)Cc2ccccc2)c1`: the figures for the IC50 in test [1] and in test [2] were 5300 nM and over 10000 nM, respectively. In the test filed under Homo sapiens, the Selectivity ratio was over 2.
For the molecule `Cn1cnc(S(=O)(=O)N(CCN(Cc2cnc[nH]2)c2ccc(Br)cc2)Cc2ccccc2)c1`, the figures for the IC50 in test [3] and in test [4] were over 10000 nM and 5700 nM, respectively.
For `Cn1cnc(S(=O)(=O)N(CCN(Cc2cncn2C)c2ccc(C(=O)OC(C)(C)C)cc2)Cc2ccccc2)c1`, the concentration for half-maximal inhibition (IC50) in test [1] is 5400 nM; in test [2] it was 4900 nM. Further, the Selectivity ratio in the test filed under Homo sapiens was determined as 0.9.
Consider `Cn1cnc(S(=O)(=O)N(CCN(Cc2cncn2C)c2ccc(C#N)cc2)CC2CCCCC2)c1`, for which the IC50 is 60 nM in test [1], over 10000 nM in test [3], 530 nM in test [2] and 100 nM in test [4]. Further, in the test listed under Homo sapiens, the Selectivity ratio was determined as 8.8.
`Cn1cnc(S(=O)(=O)N(CCN(Cc2cncn2C)c2ncc(C#N)cn2)CC2CCN(c3ncccn3)CC2)c1`: the 50% inhibitory concentration (IC50) is 620 nM in test [1] and over 10000 nM in test [2]. The Selectivity ratio in the test filed under Homo sapiens was over 16.
Take `C#CCN(CCN(Cc1cncn1C)c1ccc(C#N)cc1)S(=O)(=O)c1cn(C)cn1`: the IC50 in test [1] was 720 nM; in test [3], over 10000 nM; in test [2], over 10000 nM. The Selectivity ratio in the test filed under Homo sapiens is over 14.
Turning to `Cn1cnc(S(=O)(=O)N(CCN(Cc2cncn2C)c2ccc(C#N)cc2F)CC2CCN(c3ncccn3)CC2)c1`, the IC50 in test [1] was 64 nM; in test [2], over 10000 nM. For the same molecule, the Selectivity ratio in the test listed under Homo sapiens was over 156.
In the case of `Cn1cncc1CN(CCN(CC1CCCCC1)S(=O)(=O)c1ccccn1)c1ccc(C#N)cc1F`, the IC50 in test [3] is 2700 nM; in test [4] it was 88.7 nM. For the same molecule, the Selectivity ratio in the test listed under Homo sapiens came to 2.1.
`Cn1cnc(S(=O)(=O)N(CCCN(Cc2cncn2C)c2ccc(C#N)cc2)Cc2ccccc2)c1`: the IC50 in test [1] is 420 nM; in test [2], 4600 nM. Further, the Selectivity ratio in the test listed under Homo sapiens was found to be 11.
Regarding `Cn1cnc(S(=O)(=O)N(CCN(Cc2cncn2C)c2ccc(C#N)cc2)Cc2ccncc2)c1`, the half-maximal inhibitory concentration (IC50) in test [1] is 72 nM; in test [3], over 10000 nM; in test [2], over 10000 nM; in test [4], over 10000 nM.
In the case of `Cn1cnc(S(=O)(=O)N(CCN(Cc2cncn2C)c2ccc(-c3ccccc3)cc2)Cc2ccccc2)c1`, the IC50 in test [1] came out at 6850 nM; in test [2], 5000 nM. Also, the Selectivity ratio in the test filed under Homo sapiens turned out to be 0.7.
Consider `Cn1cnc(S(=O)(=O)N(Cc2ccccc2)[C@@H]2CCC[C@@H]2N(Cc2cncn2C)c2ccc(C#N)cc2)c1` (racemic), for which the IC50 in test [1] is 1000 nM; in test [2] it was over 10000 nM. In the test listed under Homo sapiens, the Selectivity ratio was over 10.
Turning to `Cn1cncc1CN(CCN(Cc1ccccc1)S(=O)(=O)C1CC1)c1ccc(C#N)cc1`, in the test filed under Homo sapiens, the Selectivity ratio turned out to be 65.
Still for that read-out and setting: for `Cn1cnc(S(=O)(=O)N(CCN(Cc2c[nH]cn2)c2ccccc2)Cc2ccccc2)c1` the value was 1.6.
Regarding `Cn1cnc(S(=O)(=O)N(CCN(Cc2cncn2C)c2ccc(C#N)cc2)Cc2ccccc2)c1`, the figures for the IC50 in test [3], in test [2] and in test [4] were over 10000 nM, 2700 nM and 1900 nM, respectively.
For the molecule `Cn1cnc(S(=O)(=O)N(CCN(Cc2cnc[nH]2)c2ccccc2)Cc2ccccc2)c1`, the IC50 in test [3], in test [2] and in test [4] was over 10000 nM each time.

As a reminder, the IC50 is the midpoint of a concentration-inhibition curve.

Source of the values: ChEMBL document CHEMBL1255187, “Structure-based design and synthesis of potent, ethylenediamine-based, mammalian farnesyltransferase inhibitors as anticancer agents” (J Med Chem, 2010).
